# High-throughput results from PubChem BioAssay.
# This is a sample that favours compounds with a hit; in the whole collection about 2.6% have one here.
# LMPTP inh = LMPTP phosphatase inhibitors, primary screen, biochemical, fluorescence intensity, uHTS | recombinant LMPTP-A, OMFP fluorogenic substrate | inhibition, % at 20 µM | 360,000 tested, 0.22% active | AID 651560, 2012;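 active = compounds that cut the enzyme signal by at least half of the control window in the single-dose screen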
# Target sequence (P24666 whole entry, looked up): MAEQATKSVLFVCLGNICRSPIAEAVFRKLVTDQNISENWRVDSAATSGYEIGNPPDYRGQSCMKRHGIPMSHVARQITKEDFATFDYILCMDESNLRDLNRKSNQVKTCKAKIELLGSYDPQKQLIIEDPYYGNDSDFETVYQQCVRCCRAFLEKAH
#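 Assay system: LMPTP-A phosphatase enzyme | Input: 0.625 nM enzyme | Also added: Fluorogenic phosphatase substrate OMFP at 400 µM final | Compound dosing: One test concentration per compound, 20 µM, with 3% DMSO overall | Schedule: 50 min enzyme reaction at room temperature, protected from light | Signal: Fluorescence intensity | Benchmarks: no-enzyme and uninhibited controls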
# Scp-1 inhibitor = Scp-1 phosphatase inhibitors, primary screen, biochemical, colorimetric, uHTS | Recombinant Scp1, phosphopeptide, malachite green phosphate absorbance | inhibition, % at 20 µM | 340,000 tested, 0.88% active | Carboxy-terminal domain RNA polymerase II polypeptide A small phosphatase 1 (Homo …;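 active = inhibition above about 50% at 20 µM, limit read from the data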
# Target sequence (Q9GZU7 76-261 limits assumed): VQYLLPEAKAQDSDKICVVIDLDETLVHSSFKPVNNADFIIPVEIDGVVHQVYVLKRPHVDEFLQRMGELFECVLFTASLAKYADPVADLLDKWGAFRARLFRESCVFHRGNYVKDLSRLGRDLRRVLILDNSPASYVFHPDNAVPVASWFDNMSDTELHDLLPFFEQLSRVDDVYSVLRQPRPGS
#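 Incubation: 45 min enzyme reaction at room temperature / System: truncated SCP-1 phosphatase (76-261aa) / Reagent: Phospho 17-mer peptide substrate / Buffer or medium: Acidic Tris acetate buffer with magnesium and detergent / Signal: absorbance at 630 nm / Doses: one concentration, 20 µM, with 1.0% DMSO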
# STEP block = STEP phosphatase inhibitors, primary screen, biochemical, fluorescence intensity, uHTS. 360,000 tested, 0.25% active. Tyrosine-protein phosphatase non-receptor type 5 (Homo sapiens), P54829. recombinant STEP, OMFP fluorogenic substrate. inhibition, % at 20 µM;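 active = inhibition at 20 µM, scaled per plate between control wells, above about 37%, limit read from the data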
#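 Material: STEP (striatal-enriched tyrosine phosphatase) enzyme, cell-free; Compound dosing: 20 µM single dose in 1% DMSO; Technique: fluorescence read at 480 nm ex / 540 nm em; Times: reaction 20 min, ambient temperature; Medium: 50 mM Bis-Tris pH 6.0 with 2.5 mM DTT and 0.005% Tween 20; Also added: OMFP at 25 µM.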
# NadD inh = inhibitors of S. aureus NadD, primary screen, biochemical, colorimetric, uHTS; Nicotinate-nucleotide adenylyltransferase NadD (Staphylococcus aureus N315); purified NadD enzyme, colorimetric absorbance read-out; inhibition, % at 20 µM; 360,000 tested, 0.78% active; in the data active = inhibition above about 26%
# rCAG binder = binders of r(CAG) RNA repeats, primary screen, biochemical, fluorescence. r(CAG) RNA repeat, TO-PRO-1 dye displacement fluorescence. 370,000 tested, 1.3% active. AID 651821, 2012. inhibition, % at 3 µM;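 active = inhibition above the plate cutoff, the mean of all test compounds on that plate plus 3 SD, cut at about 35% in these data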;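 note: higher means more dye released from RNA so lower well fluorescence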
# Scp1 confirm = Scp-1 phosphatase inhibitors, retest, confirmation, biochemical, colorimetric, single concentration; 2,500 tested, 61% active; inhibition, % at 20 µM; recombinant SCP-1 catalytic domain, phosphate release, malachite green absorbance; shares compounds with Scp-1 inhibitor
# MG interference = colorimetric readout interference by compounds, confirmation, artefact control for Scp-1 inhibitor project, biochemical, single concentration. shares compounds with Scp-1 inhibitor. Colorimetric interference counterscreen, malachite green absorbance 630 nm. apparent inhibition (interference), % at 20 µM. 2,500 tested, under 10 active. AID 540313, 2011;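 note: compounds added after enzyme reaction finished so only phosphate colour detection is probed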
# Scp1 DSF = Scp-1 binding by thermal shift, confirmation, orthogonal assay for Scp-1 inhibitor project, biophysical, differential scanning fluorimetry. Recombinant SCP1, Sypro Orange thermal shift Tm. shares compounds with Scp-1 inhibitor. thermal shift relative to vanadate control, % at 40 µM. 1,500 tested, 25% active;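 active = substances whose mean melting-temperature shift, as a percentage of the reference inhibitor's shift, reaches about 5.3%, limit read from the data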
# A number is an active result; n = inactive; x = no result given.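 Rule for the calls, unless noted: active = inhibition of at least 30% at 20 µM; inactive = the rest.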
SMILES,LMPTP inh,Scp-1 inhibitor,STEP block,NadD inh,rCAG binder,Scp1 confirm,MG interference,Scp1 DSF
CC(=O)Nc1ccc(Nc2nc3ccccc3nc2NS(=O)(=O)c2ccccc2)cc1,n,n,n,n,n,x,x,x
CC(C)NC(=O)N(C)C[C@@H]1Oc2ccc(NC(=O)CCN3CCOCC3)cc2CC(=O)N([C@@H](C)CO)C[C@@H]1C,n,51.5,n,n,n,n,n,x
CC(=NN1CCN(Cc2ccccc2Cl)CC1)c1ccc(O)cc1,x,x,x,x,n,x,x,x
COC(=O)CCCC1=CC2=CC(=O)C(C)(OC(=O)C3CCCC3)C(=O)C2=CO1 (stereo not drawn),x,n,x,x,x,x,x,x
C[n+]1cn(CC(O)COCc2ccccc2)c2ccccc21 (stereo not drawn),n,71.0,n,n,n,71.1,n,n
O=C(O)c1ccc(NC2=C/C(=N/S(=O)(=O)c3cccs3)c3ccccc3C2=O)cc1,n,x,n,n,n,x,x,x
COc1ccc(-n2nc(C(=O)Nc3nc4ccc(OC)cc4s3)c3ccccc3c2=O)cc1,n,68,n,n,n,n,n,x
Cc1csc2ncc(C(=O)NCCc3ccccc3)c(=O)n12,n,n,n,n,n,x,x,x
Nc1nonc1-c1nc2ccccc2n1CC(=O)N/N=C/c1ccc(-c2ccccc2C(=O)O)o1,n,n,n,n,n,x,x,x
COc1ccc(CN2CCN(C(=O)Cn3nc(C(=O)O)c4ccccc4c3=O)CC2)cc1F,n,56.9,n,n,n,n,n,x
O=C(Cn1cnc2ccccc2c1=O)N1CCN(C(=O)C2CCCO2)CC1 (stereo not drawn),x,x,x,x,n,x,x,x
O=C(Nc1cccnc1)c1ccc(N2CCOCC2)c([N+](=O)[O-])c1,n,n,n,n,n,x,x,x
O=C1CCCN1CCCNS(=O)(=O)c1ccc(F)c(F)c1,n,n,n,n,n,n,n,x
CCCOc1ccc(-c2nn(-c3ccccc3)cc2/C=C2\SC(N)=NC2=O)cc1,n,n,n,n,n,x,x,x
N#CC1=C2SCN(c3ccccc3)CN2C(=O)CC1c1ccccc1Cl (stereo not drawn),n,n,n,n,n,x,x,x
Cc1ccc(CNC(=O)c2ccc(-n3cccc3)cc2)cc1,n,54.7,n,n,n,64.2,n,n
COc1ccc(NC(=O)CN(C)C(=O)c2cc(-c3ccco3)nc3ccccc23)cc1,n,73,n,n,n,61,n,7.4
CC1CCCC(NC(=O)C2CCN(S(=O)(=O)c3cccc4nonc34)CC2)C1C (stereo not drawn),n,69.0,n,n,n,n,n,x
CC(=O)C(Cc1ccc(Cl)nc1)Cc1ccc(Cl)nc1,n,69,n,n,n,n,n,x
CC(C)(C)OC(=O)NCCCCCc1cn(CC(=O)NCCCCCCCCCCC(=O)N2CCN(C(=O)OC(C)(C)C)CC2)nn1,n,61.3,n,n,n,n,n,x
Cc1cc(NC(=O)CCc2c[nH]c3ccccc23)ccc1Nc1cccnc1,x,x,x,x,n,x,x,x
O=C(Cc1ccccc1)NC1CCCCN(Cc2cccc(Cl)c2)C1=O (stereo not drawn),x,x,x,x,n,x,x,x
CC(C)C[C@@H](CO)N1Cc2nnn(Cc3ccccc3)c2-c2ccccc2S1(=O)=O,x,x,x,x,n,x,x,x
Cc1cc(C)cc(NC(=O)C(Sc2nnc(C)c(=O)[nH]2)c2ccccc2)c1 (stereo not drawn),n,n,n,n,n,x,x,x
C[C@H](CO)N1C[C@H](C)[C@@H](CN(C)C(=O)Nc2ccccc2)Oc2ccc(NS(=O)(=O)c3cn(C)cn3)cc2C1=O,n,71.1,n,n,n,n,n,x
SMILES,LMPTP inh,Scp-1 inhibitor,STEP block,NadD inh,rCAG binder,Scp1 confirm,MG interference,Scp1 DSF
CC(C)C[C@@H]1COc2cc(Br)ccc2S(=O)(=O)N1Cc1cn(Cc2ccc(F)cc2)nn1,x,x,x,x,n,x,x,x
N/C(=N\NC(=O)c1cccc(F)c1)c1cc2ccccc2oc1=O,n,52.7,n,n,n,72.4,n,n
Cc1c(/C(O)=C2/C(=O)C(=O)N(CCN3CCOCC3)C2c2cccs2)cnn1-c1ccccc1 (stereo not drawn),n,n,n,n,n,n,n,x
O=C(OCCN1CCCC12CCC(c1ccccc1)CC2)c1ccccc1 (stereo not drawn),x,x,x,x,n,x,x,x
CCOC(=O)[C@@H]1[C@H]2COc3cc(OC)ccc3[C@@H]2N2C(=O)N(c3ccc(Br)cc3)C(=O)[C@]12C,n,52.9,n,n,n,n,n,x
Cc1cc(C)c(C)c(S(=O)(=O)N[C@@H](C)C(=O)OCc2cc(=O)n3cc(Br)ccc3n2)c1C,n,69,n,n,n,65,n,5.7
CN1CCCN(S(=O)(=O)c2ccc3c(c2)n(C)c(=O)c(=O)n3C)CC1,x,x,x,x,n,x,x,x
Cc1ccc(S(=O)(=O)NN2C(=O)/C(=C/c3ccc(C(=O)O)cc3)SC2=S)cc1,n,64,n,n,n,n,n,x
Cc1oc2c(C)c3oc(=O)c(CC(=O)N[C@@H](CCCNC(N)=O)C(=O)O)c(C)c3cc2c1C,n,52,n,n,n,43,n,n
CCOC(=O)c1sc(Nc2ccc(OCC)cc2)nc1C,n,n,n,n,n,x,x,x
CC(C)c1ccc(OC[C@@H](O)CN2CCC(C(O)(c3ccccc3)c3ccccc3)CC2)cc1,x,x,x,x,n,x,x,x
Cc1ccc2oc(-c3ccco3)cc(=O)c2c1,n,n,n,n,n,x,x,x
O=C(CCN1C(=O)/C(=C/c2ccc(F)cc2)SC1=S)NCCc1ccc(O)cc1,n,n,n,n,n,x,x,x
Cc1cc(-c2nnc(SCC(=O)Nc3cccc4ccccc34)n2N)n[nH]1,x,x,x,x,n,x,x,x
O=C(NCC1COCCO1)C1CCN(S(=O)(=O)c2cccs2)CC1 (stereo not drawn),x,x,x,x,n,x,x,x
C[C@@H]1NC(=O)c2cc([N+](=O)[O-])cc(I)c2OCC[C@@H](C(=O)NC(CC(=O)O)C(N)=O)NC(=O)[C@H](CCC(=O)O)NC1=O (stereo partly drawn),x,50,x,x,x,53,n,n
CCCCCCNC(=O)c1cc(-c2ccco2)nc2ccccc12,n,71,n,n,n,67,n,n
NC(=O)C(CC(=O)O)NC(=O)[C@@H]1CCCNc2c(I)cc([N+](=O)[O-])cc2C(=O)N[C@@H](CO)C(=O)N[C@@H](Cc2ccc(O)cc2)C(=O)N1 (stereo partly drawn),n,62,n,n,x,43,n,9.8
O=C(O)Cc1ccc(-n2cccc2)cc1,n,79.8,n,n,n,53.2,n,n
Cc1ccc(-c2c(C#N)c(N)n3c(nc4ccccc43)c2C#N)cc1,n,57,n,n,n,n,n,x
C=CCN=C1N[C@@H](c2ccccc2)C(C(=O)OC)=C(C)N1CCOC,n,n,n,n,n,x,x,x
